According to ChEMBL document CHEMBL1143138, “Synthesis and antimicrobial activity of beta-lactam-bile acid conjugates linked via triazole” (Bioorg Med Chem Lett, 2008):
Values after ≈ are worked out from the molar mass of the structure shown.

What was measured:
Assay type in all cases: functional, organism-based
[1] = system: Candida albicans; experiment: Antimicrobial activity against Candida albicans NCL1 by broth microdilution method
How it was run: (§1)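 Standard NCCLS broth microdilution. Fungal strains were NCL isolates and bacterial strains were NCIM cultures, with DMSO as the negative control. MIC was taken as the concentration giving 90% growth inhibition relative to the growth control, and IC50 as the concentration giving 50% growth inhibition. Values are in µg/mL.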

[2] = system: Cryptococcus neoformans; experiment: Antimicrobial activity against Cryptococcus neoformans NCL2 by broth microdilution method; how it was run: as §1
[3] = system: Benjaminiella poitrasii; experiment: Antimicrobial activity against Benjaminiella poitrasii NCL3 by broth microdilution method; how it was run: as §1
[4] = system: Yarrowia lipolytica; experiment: Antimicrobial activity against Yarrowia lipolytica NCL4 by broth microdilution method; how it was run: as §1
[5] = system: Fusarium oxysporum; experiment: Antimicrobial activity against Fusarium oxysporum NCL5 by broth microdilution method; how it was run: as §1
[6] = system: Escherichia coli; experiment: Antimicrobial activity against Escherichia coli NCIM2574 by broth microdilution method; how it was run: as §1
[7] = system: Staphylococcus aureus; experiment: Antimicrobial activity against Staphylococcus aureus NCIM2122 by broth microdilution method; how it was run: as §1

C#CCOC(=O)CC[C@@H](C)[C@H]1CC[C@H]2[C@@H]3[C@H](O)C[C@@H]4C[C@H](O)CC[C@]4(C)[C@H]3C[C@H](O)[C@]12C
IC50 [1]: 128 µg/mL (≈ 287 µM) | MIC [1]: > 128 µg/mL | IC50 [2]: > 128 µg/mL | MIC [2]: > 128 µg/mL | IC50 [3]: > 128 µg/mL | MIC [3]: > 128 µg/mL | IC50 [4]: 64 µg/mL (≈ 143 µM) | MIC [4]: > 128 µg/mL | IC50 [5]: 128 µg/mL (≈ 287 µM) | MIC [5]: > 128 µg/mL | IC50 [6]: 128 µg/mL (≈ 287 µM) | MIC [6]: > 128 µg/mL | IC50 [7]: 128 µg/mL (≈ 287 µM) | MIC [7]: > 128 µg/mL

C#CCNC(=O)CC[C@@H](C)[C@H]1CC[C@H]2[C@@H]3CC[C@@H]4C[C@H](O)CC[C@]4(C)[C@H]3C[C@H](O)[C@]12C
IC50 [1]: 64 µg/mL (≈ 149 µM) | MIC [1]: > 128 µg/mL | IC50 [2]: 128 µg/mL (≈ 298 µM) | MIC [2]: > 128 µg/mL | IC50 [3]: 128 µg/mL (≈ 298 µM) | MIC [3]: > 128 µg/mL | IC50 [4]: > 128 µg/mL | MIC [4]: > 128 µg/mL | IC50 [5]: 64 µg/mL (≈ 149 µM) | MIC [5]: > 128 µg/mL | IC50 [6]: > 128 µg/mL | MIC [6]: > 128 µg/mL | IC50 [7]: 128 µg/mL (≈ 298 µM) | MIC [7]: > 128 µg/mL

C#CCNC(=O)CC[C@@H](C)[C@H]1CC[C@H]2[C@@H]3[C@H](O)C[C@@H]4C[C@H](O)CC[C@]4(C)[C@H]3C[C@H](O)[C@]12C
IC50 [1]: > 128 µg/mL | MIC [1]: > 128 µg/mL | IC50 [2]: > 128 µg/mL | MIC [2]: > 128 µg/mL | IC50 [3]: > 128 µg/mL | MIC [3]: > 128 µg/mL | IC50 [4]: 64 µg/mL (≈ 144 µM) | MIC [4]: > 128 µg/mL | IC50 [5]: 128 µg/mL (≈ 287 µM) | MIC [5]: > 128 µg/mL | IC50 [6]: 128 µg/mL (≈ 287 µM) | MIC [6]: > 128 µg/mL | IC50 [7]: 64 µg/mL (≈ 144 µM) | MIC [7]: > 128 µg/mL

C#CCOC(=O)CC[C@@H](C)[C@H]1CC[C@H]2[C@@H]3CC[C@@H]4C[C@H](O)CC[C@]4(C)[C@H]3C[C@H](O)[C@]12C
IC50 [1]: 32 µg/mL (≈ 74.3 µM) | MIC [1]: 128 µg/mL (≈ 297 µM) | IC50 [2]: 64 µg/mL (≈ 149 µM) | MIC [2]: > 128 µg/mL | IC50 [3]: 128 µg/mL (≈ 297 µM) | MIC [3]: > 128 µg/mL | IC50 [4]: 128 µg/mL (≈ 297 µM) | MIC [4]: > 128 µg/mL | IC50 [5]: 64 µg/mL (≈ 149 µM) | MIC [5]: > 128 µg/mL | IC50 [6]: 128 µg/mL (≈ 297 µM) | MIC [6]: > 128 µg/mL | IC50 [7]: 128 µg/mL (≈ 297 µM) | MIC [7]: > 128 µg/mL

COc1ccc(N2C(=O)C(N=[N+]=[N-])C2c2ccccc2)cc1 (racemic)
IC50 [1]: 64 µg/mL (≈ 217 µM) | MIC [1]: > 128 µg/mL | IC50 [2]: > 128 µg/mL | MIC [2]: > 128 µg/mL | IC50 [3]: > 128 µg/mL | MIC [3]: > 128 µg/mL | IC50 [4]: 128 µg/mL (≈ 435 µM) | MIC [4]: > 128 µg/mL | IC50 [5]: 64 µg/mL (≈ 217 µM) | MIC [5]: > 128 µg/mL | IC50 [6]: 64 µg/mL (≈ 217 µM) | MIC [6]: > 128 µg/mL | IC50 [7]: > 128 µg/mL | MIC [7]: > 128 µg/mL

COc1ccc(N2C(=O)C(N=[N+]=[N-])C2c2ccc(Cl)cc2)cc1 (racemic)
IC50 [1]: 64 µg/mL (≈ 195 µM) | MIC [1]: > 128 µg/mL | IC50 [2]: 64 µg/mL (≈ 195 µM) | MIC [2]: > 128 µg/mL | IC50 [3]: > 128 µg/mL | MIC [3]: > 128 µg/mL | IC50 [4]: > 128 µg/mL | MIC [4]: > 128 µg/mL | IC50 [5]: 64 µg/mL (≈ 195 µM) | MIC [5]: > 128 µg/mL | IC50 [6]: 128 µg/mL (≈ 389 µM) | MIC [6]: > 128 µg/mL | IC50 [7]: > 128 µg/mL | MIC [7]: > 128 µg/mL

C[C@@H]1[C@H](O)[C@@H](C)/C=C/C=C/C=C/C=C/C=C/C=C/C=C/[C@H](O[C@@H]2O[C@H](C)[C@@H](O)[C@H](N)[C@@H]2O)C[C@@H]2O[C@](O)(C[C@@H](O)C[C@@H](O)[C@H](O)CC[C@@H](O)C[C@@H](O)CC(=O)O[C@H]1C)C[C@H](O)[C@H]2C(=O)O (stereo in doubt) [AMPHOTERICIN B]
IC50 [1]: 0.5 µg/mL (≈ 0.541 µM) | MIC [1]: 2 µg/mL (≈ 2.16 µM) | IC50 [2]: 8 µg/mL (≈ 8.66 µM) | MIC [2]: 16 µg/mL (≈ 17.3 µM) | IC50 [3]: 8 µg/mL (≈ 8.66 µM) | MIC [3]: 16 µg/mL (≈ 17.3 µM) | IC50 [4]: 8 µg/mL (≈ 8.66 µM) | MIC [4]: 16 µg/mL (≈ 17.3 µM) | IC50 [5]: 8 µg/mL (≈ 8.66 µM) | MIC [5]: 16 µg/mL (≈ 17.3 µM)

CC1(C)S[C@@H]2[C@H](NC(=O)[C@H](N)c3ccccc3)C(=O)N2[C@H]1C(=O)O [AMPICILLIN]
IC50 [6]: 1 µg/mL (≈ 2.86 µM) | IC50 [7]: 4 µg/mL (≈ 11.4 µM)

OC(Cn1cncn1)(Cn1cncn1)c1ccc(F)cc1F [FLUCONAZOLE]
IC50 [1]: 4 µg/mL (≈ 13.1 µM) | MIC [1]: 32 µg/mL (≈ 104 µM) | IC50 [2]: 16 µg/mL (≈ 52.2 µM) | MIC [2]: 32 µg/mL (≈ 104 µM) | IC50 [3]: 16 µg/mL (≈ 52.2 µM) | MIC [3]: 32 µg/mL (≈ 104 µM) | IC50 [4]: 32 µg/mL (≈ 104 µM) | MIC [4]: 64 µg/mL (≈ 209 µM) | IC50 [5]: 4 µg/mL (≈ 13.1 µM) | MIC [5]: 8 µg/mL (≈ 26.1 µM)

CN(C)[C@@H]1C(O)=C(C(N)=O)C(=O)[C@@]2(O)C(O)=C3C(=O)c4c(O)cccc4[C@@](C)(O)[C@H]3C[C@@H]12 [TETRACYCLINE]
IC50 [6]: 4 µg/mL (≈ 9 µM) | MIC [6]: 8 µg/mL (≈ 18 µM) | IC50 [7]: 8 µg/mL (≈ 18 µM) | MIC [7]: 16 µg/mL (≈ 36 µM)
